This note sets out measurements from ChEMBL document CHEMBL1135975, “Design, synthesis, and evaluation of new noncross-linking pyrrolobenzodiazepine dimers with efficient DNA binding ability and potent antitumor activity” (2002).

The species entered for experiment [1] is Bos taurus. Kind of experiment: Thermal denaturation measured for calf thymus DNA after incubation at 37 degree at 0h. In short, it runs like this: (§1)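 Calf thymus DNA (100 µM in phosphate) with ligand at 20 µM final, a 1:5 ligand/DNA molar ratio, added from concentrated MeOH solution. Buffer was 10 mM sodium phosphate with 1 mM EDTA, pH 7.00. Samples were incubated at 37 °C for 0 or 18 h, then heated at 1 °C/min over 40-90 °C with A260 monitored. Tm was taken from the d(A260)/dT maxima, and ∆Tm given relative to DNA alone.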

For experiment [2], the species on record is Bos taurus. As to the kind of experiment: Thermal denaturation measured for calf thymus DNA after incubation at 37 degree at 18 h. In short, it runs like this: as §1
The subject of experiment [3] is Tumor Cell line. Kind of experiment: In vitro cytotoxicity of drug concentration causing total cell growth inhibition. The experiment is classed as functional, Homo sapiens. The following applies: read-out: Log TGI (converted). In short, it runs like this: (§2)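 Sixty human tumor cell lines covering nine cancer types. Continuous drug exposure for 48 h, with growth or viability read by sulforhodamine B protein assay. Dose-response curves were run at a minimum of five concentrations at 10-fold dilutions. GI50 (50% growth inhibition) and TGI (0% growth) were calculated relative to control and reported as log mean graph midpoints across all cell lines.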

Experiment [4] concerns Tumor Cell line. As to the kind of experiment: In-vitro cytotoxicity of Drug molar concentration causing 50% cell growth inhibition against Human tumor cell lines. The experiment is classed as functional. In short, it runs like this:
as §2

The next experiment deals with Melanoma cell. Kind of experiment: Drug concentration causing 50% lethality against human cancer line melanoma. The experiment is classed as functional. Conditions: read-out: Log LC50 (the source's name) (converted). In short, it runs like this: (§3)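 Sixty-line human tumour panel screen: at least five concentrations at 10-fold dilutions, 48 h continuous exposure, growth read by sulforhodamine B protein stain. LC50 is the molar concentration giving 50% cell death (-50% growth) relative to control, as log LC50. Each cancer-type value is the average of 6-8 different cell lines.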

Experiment [5] deals with Tumor Cell line. Kind of experiment: In vitro cytotoxicity of drug concentration causing 50% cell death. The experiment is classed as functional, Homo sapiens. The following applies: read-out: Log LC50 (the source's name) (converted). In short, it runs like this:
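Compound tested against sixty human tumour lines from nine cancer types, each line at at least five concentrations at 10-fold dilutions, 48 h continuous exposure, sulforhodamine B protein read-out. LC50 is the concentration causing 50% cell death (-50% growth) versus control. The value is the mean graph midpoint of log LC50 over all lines.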

For the next experiment, the system named is Ovarian carcinoma cell. As to the kind of experiment: Drug concentration causing 50% lethality against ovarian human cancer line. The experiment is classed as functional. Conditions: read-out: Log LC50 (the source's name) (converted). In short, it runs like this:
as §3

The test system of a further experiment is Renal cancer cell line. As to the kind of experiment: Drug concentration causing 50% lethality against renal human cancer line. Conditions: read-out: Log LC50 (the source's name) (converted). The experiment is classed as functional. In short, it runs like this: as §3
For a further experiment, the species on record is Homo sapiens. Kind of experiment: Drug concentration causing 50% lethality against human cancer line nonsmall-cell lung. The experiment is classed as functional. The following applies: read-out: Log LC50 (the source's name) (converted). In short, it runs like this:
as §3

Another experiment relates to Prostatic carcinoma cell. As to the kind of experiment: Drug concentration causing 50% lethality against prostate human cancer line. The following applies: read-out: Log LC50 (the source's name) (converted). The experiment is classed as functional. In short, it runs like this: as §3
In a further experiment the test system is Breast carcinoma cell. As to the kind of experiment: Drug concentration causing 50% lethality against breast human cancer line. The experiment is classed as functional. In short, it runs like this: as §3
Another experiment concerns Colon carcinoma cell. As to the kind of experiment: Drug concentration causing 50% lethality against human cancer line of colon. The experiment is classed as functional. In short, it runs like this: as §3
The next experiment concerns CNS carcinoma cell. As to the kind of experiment: Drug concentration causing 50% lethality against human cancer line of CNS. The experiment is classed as functional. In short, it runs like this:
as §3

Experiment [6] relates to Panel leukemia (Carcinoma cell lines). Kind of experiment: Drug concentration causing 50% lethality against human cancer line leukemia. The experiment is classed as functional. Conditions: read-out: Log LC50 (the source's name) (converted). In short, it runs like this:
as §3

Setting [7] is: Homo sapiens, Ovarian carcinoma cell.
The mark [8] stands for this setting: Homo sapiens, Renal cancer cell line.

Several values for one entry are separate records, joined by “and”; a condition that tells them apart may be missing. Equal entries are not always repeated. Some results are limits rather than exact numbers.

Take `COc1cc2c(cc1O)N=C[C@@H]1CCCN1C2=O`: the results for the ΔTm in the experiment filed under Bos taurus [1] and in the experiment listed under Bos taurus [2] were 0.3 °C and 0.7 °C, respectively.
Turning to `COc1cc2c(cc1OCCCOc1cc3c(cc1OC)C(=O)N1CCC[C@H]1C=N3)N=C[C@@H]1CCCN1C2=O`, the ΔTm in the experiment listed under Bos taurus [1] came out at 10.2 °C.
For the compound `COc1cc2c(cc1OCCCCCOc1cc3c(cc1OC)C(=O)N1CCC[C@H]1C(=O)N3)N=C[C@@H]1CCCN1C2=O`, the TGI with Tumor Cell line [3] (Homo sapiens, Tumor Cell line) was 2.24 µM; in the experiment with Tumor Cell line [3], 1.12 µM. Besides, the GI50 in the experiment on Tumor Cell line [4] is 0.12 µM; with Tumor Cell line [4] (Homo sapiens, Tumor Cell line) it was 0.115 µM. In addition, the CC50 in the experiment on Melanoma cell is 10 µM and 3.31 µM; with Tumor Cell line [5] (Homo sapiens, Tumor Cell line), 44.7 µM; in the experiment on Tumor Cell line [5], 27.5 µM; in the experiment with Ovarian carcinoma cell (setting [7]) it was 87.1 µM; in the experiment with Ovarian carcinoma cell, 60.3 µM; with Renal cancer cell line (setting [8]), 51.3 µM. In addition, the CC50 with Renal cancer cell line was 44.7 µM; in the experiment listed under Homo sapiens (Homo sapiens) it was 58.9 µM; in the experiment listed under Homo sapiens, 79.4 µM; in the experiment on Prostatic carcinoma cell it was > 100 µM. Further, the figures for the ΔTm in the experiment listed under Bos taurus [1] and in the experiment filed under Bos taurus [2] were 14 °C and 17 °C, respectively.
Consider `COc1cc2c(cc1OCCCCOc1cc3c(cc1OC)C(=O)N1CCC[C@H]1C(=O)N3)N=C[C@@H]1CCCN1C2=O`, for which the TGI in the experiment with Tumor Cell line [3] (Homo sapiens, Tumor Cell line) was 20.4 µM. In the experiment with Tumor Cell line [4] (Homo sapiens, Tumor Cell line), the concentration for 50% growth inhibition (GI50) was 7.24 µM. The CC50 in the experiment with Melanoma cell (Homo sapiens, Melanoma cell) was 41.7 µM; in the experiment with Tumor Cell line [5] (Homo sapiens, Tumor Cell line), 50.1 µM; with Ovarian carcinoma cell (setting [7]), 58.9 µM; in the experiment with Renal cancer cell line (setting [8]), 55 µM; in the experiment filed under Homo sapiens (Homo sapiens) it was 58.9 µM; in the experiment on Prostatic carcinoma cell, 67.6 µM. For the same compound, in [6], the CC50 was 24.4 µM. The results for the shift in melting temperature (ΔTm) in the experiment listed under Bos taurus [1] and in the experiment listed under Bos taurus [2] were 5 °C and 8.5 °C, respectively. Also, the results for the median lethal concentration (LC50) in the experiment with Breast carcinoma cell and in the experiment on CNS carcinoma cell were 53.7 µM and 45.7 µM, respectively. The compound also gave an LC50 (50% lethal concentration) in the experiment on Colon carcinoma cell of 57.5 µM.
For `COc1cc2c(cc1OCCCOc1cc3c(cc1OC)C(=O)N1CCC[C@H]1C(=O)N3)N=C[C@@H]1CCCN1C2=O`, in the experiment with Tumor Cell line [3] (Homo sapiens, Tumor Cell line), the total growth inhibition concentration (TGI) was 42.7 µM. The compound further had a concentration for 50% growth inhibition (GI50) with Tumor Cell line [4] (Homo sapiens, Tumor Cell line) of 13.2 µM. Further, the CC50 in the experiment on Melanoma cell (Homo sapiens, Melanoma cell) was 83.2 µM; in the experiment with Tumor Cell line [5] (Homo sapiens, Tumor Cell line), 83.2 µM; in the experiment on Ovarian carcinoma cell (setting [7]), 95.5 µM; with Renal cancer cell line (setting [8]), 91.2 µM; in the experiment filed under Homo sapiens (Homo sapiens), > 100 µM; in the experiment on Prostatic carcinoma cell it was > 100 µM. The CC50 in experiment [6] is 33.1 µM. In addition, the ΔTm came to 6.5 °C in the experiment filed under Bos taurus [1] and 7 °C in the experiment filed under Bos taurus [2].

For orientation: ΔTm means the change in melting temperature against a reference sample. The term TGI denotes the concentration at which net growth stops. By GI50 is commonly meant the concentration that inhibits growth by half. Low values mean greater sensitivity of the cells, high ones lower sensitivity of the cells. The term LC50 denotes the concentration that kills 50% of the test population. A low value points to a more lethal substance.
